Where only a bound is given, the exact number is not on record here.

Assay [1] concerns MDA-MB-231. In words: Antiproliferative activity against human MDA-MB-231 cells after 24 hrs by MTT assay. Type of assay: functional, cell-based. The conditions noted are these: MDA-MB-231, 24 h. On the technique in general: Tetrazolium assays rely on reduction of a dye to a coloured formazan, in cell work by metabolically active cells.
The subject of assay [2] is MDA-MB-231. In words: Antiproliferative activity against human MDA-MB-231 cells after 24 hrs by MTT assay relative to control. Format: functional. Put shortly: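 MDA-MB-231 cells kept in DMEM with 10% FBS at 37°C, 5% CO2. Seeded at 5×10^3 cells/well and left 24 h, then exposed to compounds at 0.078-10 µM for 24 h. 0.1% DMSO served as the vehicle control. MTT added for 4 h, formazan dissolved in DMSO, absorbance read at 570 nm. IC50 derived. Each run in triplicate, repeated at least three times.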

The target in assay [3] is T1, Glutaminase kidney isoform, mitochondrial (Homo sapiens) (UniProt O94925).
T1 sequence (whole entry): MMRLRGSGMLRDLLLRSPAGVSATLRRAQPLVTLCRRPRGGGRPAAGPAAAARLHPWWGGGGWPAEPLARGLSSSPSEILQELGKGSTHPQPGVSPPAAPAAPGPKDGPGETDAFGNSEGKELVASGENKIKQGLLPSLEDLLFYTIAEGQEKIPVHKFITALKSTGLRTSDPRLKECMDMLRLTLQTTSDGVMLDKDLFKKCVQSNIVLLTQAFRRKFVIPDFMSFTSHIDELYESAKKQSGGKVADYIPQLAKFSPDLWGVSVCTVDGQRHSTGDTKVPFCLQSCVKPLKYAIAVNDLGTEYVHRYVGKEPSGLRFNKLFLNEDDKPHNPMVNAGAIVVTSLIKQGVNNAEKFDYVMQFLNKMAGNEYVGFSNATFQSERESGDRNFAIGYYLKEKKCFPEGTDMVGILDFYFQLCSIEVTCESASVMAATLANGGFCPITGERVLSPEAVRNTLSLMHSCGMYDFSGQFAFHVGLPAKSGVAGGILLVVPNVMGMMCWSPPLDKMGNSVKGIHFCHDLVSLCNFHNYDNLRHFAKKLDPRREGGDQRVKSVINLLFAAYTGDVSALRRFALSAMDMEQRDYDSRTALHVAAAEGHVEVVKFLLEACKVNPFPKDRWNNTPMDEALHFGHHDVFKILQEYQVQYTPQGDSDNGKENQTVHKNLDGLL
The assay can be described thus: Inhibition of human GLS1 at 10 uM relative to control. A digest of the protocol:
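Human GLS1 hydrolase activity measured with a commercial GLS1 inhibitor screening kit, following the manufacturer's protocol. Single-point screening was run at 10 μM.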

`CC(=O)O[C@H]1C=C([C@H](C)[C@H]2CC(C)=C(C)C(=O)O2)[C@@]2(C)CC[C@H]3[C@@H](C[C@H]4O[C@]45[C@@H](OC(=O)CCC(=O)Nc4ccc(N(C)C)cc4)C=CC(=O)[C@]35C)[C@@]12O`: the 50% inhibitory concentration (IC50) in assay [1] came out at 1620 nM. Also, in assay [2], the “inhibition (INH)” value amounted to 83.3%. In assay [3], this compound showed an inhibition of under 50%.
Compound `COc1ccc(NC(=O)/C=C/C(=O)O[C@H]2C=CC(=O)[C@]3(C)[C@H]4CC[C@]5(C)C([C@H](C)[C@H]6CC(C)=C(C)C(=O)O6)=C[C@H](OC(C)=O)[C@]5(O)[C@@H]4C[C@H]4O[C@]243)cc1` had an IC50 in assay [1] of 790 nM. The “inhibition (INH)” value in assay [2] is listed as 94.1%. In assay [3], the inhibition came to 51.6%.
Consider `CC(=O)O[C@H]1C=C([C@H](C)[C@H]2CC(C)=C(C)C(=O)O2)[C@@]2(C)CC[C@H]3[C@@H](C[C@H]4O[C@]45[C@@H](OC(=O)CCCC(=O)O)C=CC(=O)[C@]35C)[C@@]12O`, for which the IC50 in assay [1] was over 50000 nM. In addition, the inhibition in assay [3] is under 50%.
Regarding `COc1ccc(NC(=O)CCCC(=O)O[C@H]2C=CC(=O)[C@]3(C)[C@H]4CC[C@]5(C)C([C@H](C)[C@H]6CC(C)=C(C)C(=O)O6)=C[C@H](OC(C)=O)[C@]5(O)[C@@H]4C[C@H]4O[C@]243)cc1`, in assay [1], 440 nM corresponded to half-maximal inhibition (IC50). Further, in assay [2], the “inhibition (INH)” value was found to be 92.9%. Moreover, the inhibition in assay [3] came to 56.3%.
On the same counts, the results for `COc1ccc(NC(=O)CCCC(=O)O[C@H]2C(Nc3ccc(OC)cc3)CC(=O)[C@]3(C)[C@H]4CC[C@]5(C)C([C@H](C)[C@H]6CC(C)=C(C)C(=O)O6)=C[C@H](OC(C)=O)[C@]5(O)[C@@H]4C[C@H]4O[C@@]423)cc1` (some centres undefined) are over 50000 nM, 0% and under 50%.
The compound `CC(=O)O[C@H]1C=C([C@H](C)[C@H]2CC(C)=C(C)C(=O)O2)[C@@]2(C)CC[C@H]3[C@@H](C[C@H]4O[C@]45[C@@H](OC(=O)CCC(=O)Nc4nccs4)C=CC(=O)[C@]35C)[C@@]12O` yielded an IC50 in assay [1] of 2060 nM. For the same compound, the “inhibition (INH)” value in assay [2] was 79.6%. In assay [3], this compound had an inhibition of under 50%.
In assay [1], `CC(=O)O[C@H]1C=C([C@H](C)[C@H]2CC(C)=C(C)C(=O)O2)[C@@]2(C)CC[C@H]3[C@@H](C[C@H]4O[C@]45[C@@H](OC(=O)CCC(=O)Nc4ccc(F)cc4)C=CC(=O)[C@]35C)[C@@]12O` registered an IC50 of 1870 nM. The “inhibition (INH)” value in assay [2] came to 80.4%. For the same compound, in assay [3], the inhibition is under 50%.
On the same counts, the results for `CC(=O)O[C@H]1C=C([C@H](C)[C@H]2CC(C)=C(C)C(=O)O2)[C@@]2(C)CC[C@H]3[C@@H](C[C@H]4O[C@]45[C@@H](OC(=O)CCCC(=O)Nc4nncs4)C=CC(=O)[C@]35C)[C@@]12O` are 2170 nM, 71.6% and under 50%.
For `COc1ccc(NC(=O)/C=C/C(=O)O[C@H]2C(Nc3ccc(OC)cc3)CC(=O)[C@]3(C)[C@H]4CC[C@]5(C)C([C@H](C)[C@H]6CC(C)=C(C)C(=O)O6)=C[C@H](OC(C)=O)[C@]5(O)[C@@H]4C[C@H]4O[C@@]423)cc1` (some centres undefined), in that order: over 50000 nM, 0% and under 50%.
For `CC(=O)O[C@H]1C=C([C@H](C)[C@H]2CC(C)=C(C)C(=O)O2)[C@@]2(C)CC[C@H]3[C@@H](C[C@H]4O[C@]45[C@@H](OC(=O)/C=C/C(=O)Nc4ccc(N(C)C)cc4)C=CC(=O)[C@]35C)[C@@]12O`, in that order: 1560 nM, 72.1% and under 50%.
Regarding `COc1ccc(NC(=O)CCC(=O)O[C@H]2C=CC(=O)[C@]3(C)[C@H]4CC[C@]5(C)C([C@H](C)[C@H]6CC(C)=C(C)C(=O)O6)=C[C@H](OC(C)=O)[C@]5(O)[C@@H]4C[C@H]4O[C@]243)cc1`, in assay [1], the IC50 came out at 1020 nM. In addition, the “inhibition (INH)” value in assay [2] is 82.9%. This compound gave an inhibition in assay [3] of under 50%.
In turn, `COc1ccc(NC(=O)CCC(=O)O[C@H]2C(Nc3ccc(OC)cc3)CC(=O)[C@]3(C)[C@H]4CC[C@]5(C)C([C@H](C)[C@H]6CC(C)=C(C)C(=O)O6)=C[C@H](OC(C)=O)[C@]5(O)[C@@H]4C[C@H]4O[C@@]423)cc1` (some centres undefined) registered an IC50 in assay [1] of over 50000 nM. Moreover, the “inhibition (INH)” value in assay [2] is 0%. Further, the inhibition in assay [3] is under 50%.
For `CC(=O)O[C@H]1C=C([C@H](C)[C@H]2CC(C)=C(C)C(=O)O2)[C@@]2(C)CC[C@H]3[C@@H](C[C@H]4O[C@]45[C@@H](OC(=O)CCC(=O)Nc4nc6ccccc6s4)C=CC(=O)[C@]35C)[C@@]12O`, in that order: 3500 nM, 79.5% and under 50%.
For `CC(=O)O[C@H]1C=C([C@H](C)[C@H]2CC(C)=C(C)C(=O)O2)[C@@]2(C)CC[C@H]3[C@@H](C[C@H]4O[C@]45[C@@H](OC(=O)/C=C/C(=O)Nc4ccc(N6CCOCC6)c(F)c4)C=CC(=O)[C@]35C)[C@@]12O`, in that order: 1380 nM, 90.8% and 52.4%.
On to `CC(=O)O[C@H]1C=C([C@H](C)[C@H]2CC(C)=C(C)C(=O)O2)[C@@]2(C)CC[C@H]3[C@@H](C[C@H]4O[C@]45[C@@H](OC(=O)CCCC(=O)Nc4nc6ccccc6s4)C=CC(=O)[C@]35C)[C@@]12O`, for which the midpoint of inhibition in assay [1], the IC50, lay at 670 nM. The “inhibition (INH)” value in assay [2] is 94.1%. In assay [3], this compound registered an inhibition of under 50%.
`CC(=O)O[C@H]1C=C([C@H](C)[C@H]2CC(C)=C(C)C(=O)O2)[C@@]2(C)CC[C@H]3[C@@H](C[C@H]4O[C@]45[C@@H](OC(=O)CCCC(=O)Nc4ccc(N(C)C)cc4)C=CC(=O)[C@]35C)[C@@]12O` yielded an IC50 in assay [1] of 1070 nM. In addition, the “inhibition (INH)” value in assay [2] turned out to be 92.6%. This compound gave an inhibition in assay [3] of 51.8%.
For `CC(=O)O[C@H]1C=C([C@H](C)[C@H]2CC(C)=C(C)C(=O)O2)[C@@]2(C)CC[C@H]3[C@@H](C[C@H]4O[C@]45[C@@H](OC(=O)CCC(=O)Nc4ccc(N6CCOCC6)c(F)c4)C=CC(=O)[C@]35C)[C@@]12O`, in that order: 1660 nM, 80.9% and 53.5%.
Compound `O=C(Cc1ccccc1)Nc1nnc(CCSCCc2nnc(NC(=O)Cc3ccccc3)s2)s1` came in with a 50% inhibitory concentration (IC50) in assay [1] of 9080 nM. For the same compound, the “inhibition (INH)” value in assay [2] turned out to be 68.5%.
For `CC(=O)O[C@H]1C=C([C@H](C)[C@H]2CC(C)=C(C)C(=O)O2)[C@@]2(C)CC[C@H]3[C@@H](C[C@H]4O[C@]45[C@@H](OC(=O)CCC(=O)Nc4nncs4)C=CC(=O)[C@]35C)[C@@]12O`, the IC50 in assay [1] was 8070 nM. For the same compound, the “inhibition (INH)” value in assay [2] is reported as 77.5%. Further, in assay [3], the inhibition is under 50%.
In turn, `CC(=O)O[C@H]1C=C([C@H](C)[C@H]2CC(C)=C(C)C(=O)O2)[C@@]2(C)CC[C@H]3[C@@H](C[C@H]4O[C@]45[C@@H](OC(=O)CCC(=O)O)C=CC(=O)[C@]35C)[C@@]12O` showed an IC50 in assay [1] of over 50000 nM. Moreover, in assay [3], the inhibition is under 50%.
For `CC(=O)O[C@H]1C=C([C@H](C)[C@H]2CC(C)=C(C)C(=O)O2)[C@@]2(C)CC[C@H]3[C@@H](C[C@H]4O[C@]45[C@@H](OC(=O)/C=C/C(=O)O)C=CC(=O)[C@]35C)[C@@]12O`, in that order: over 50000 nM and under 50%.

One may read the IC50 as the point on the concentration scale where inhibition reaches its midpoint. A lower IC50 goes with greater potency in that assay. In general, inhibition refers to the drop in the measured response relative to a control, in per cent.

Values taken from ChEMBL document CHEMBL4811218, “Discovery and optimization of withangulatin A derivatives as novel glutaminase 1 inhibitors for the treatment of triple-negative breast cancer” (Eur J Med Chem, 2021).
